15 molecules from ChEMBL document CHEMBL1157219, “Chalcones and other compounds from the exudates of Angelica keiskei and their cancer chemopreventive effects” (J Nat Prod, 2006) can be followed below.

Data set [1] concerns Raji. Briefly: Inhibition of TPA-induced EBV-early antigen activation in human Raji cells at 500 molar ratio relative to TPA. The format is cell-based. Set-up: scale not given: the % may be the effect or the level left. To be noted: human gammaherpesvirus 4. The essentials: (§1)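 Raji cells incubated 48 h at 37 °C in medium with n-butyric acid (4 mM), TPA (32 pmol) and test compound at molar ratios to TPA (1000, 500, 100). Smears were stained for EBV-EA by indirect immunofluorescence. Induction is given as % of TPA-alone control (100%).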

The nature of data set [2]: Inhibition of TPA-induced EBV-early antigen activation in human Raji cells. The data set is classed as cell-based, human gammaherpesvirus 4. The essentials:
as §1

Data set [3] has as its system Raji. Briefly: Inhibition of TPA-induced EBV-early antigen activation in human Raji cells at 10 molar ratio relative to TPA. The data set is classed as cell-based. The arrangement: scale not given: the % may be the effect or the level left. The conditions noted are these: human gammaherpesvirus 4.
For data set [4], the system named is Raji. Briefly: Inhibition of TPA-induced EBV-early antigen activation in human Raji cells at 100 molar ratio relative to TPA. To be noted: human gammaherpesvirus 4. The format is cell-based. The arrangement: scale not given: the % may be the effect or the level left. In a few lines:
as §1

The nature of data set [5]: Cytotoxicity against human Raji cells assessed as cell viability at 1000 molar ratio. The data set is classed as cell-based. The conditions noted are these: read-out: Activity. In a few lines: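 Raji cell viability was recorded as a percentage in the EBV-EA setup: 48 h at 37 °C with n-butyric acid (4 mM), TPA (32 pmol) and compound at 32 nmol (1000:1 molar ratio to TPA).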

Data set [6] in a line: Scavenging activity against (+/-)-(E)-methyl-2-[(E)-hydroxyimino]-5-nitro-6-methoxy-3-hexemide-induced NO generation in human Chang liver cells. The data set is classed as functional. In a few lines:
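Human Chang liver cells (5 × 10^5/mL) were cultured in MEM Eagle medium for 3 days. Samples (350 nmol) were added 1 min before NOR 1 (350 nmol), then incubated 1 h in a CO2 incubator. Transformed cells were counted under light microscopy (×100, >250 cells). The inhibitory ratio is transformed % with NOR 1 alone divided by transformed % with NOR 1 plus sample, with NOR 1 taken as 1.0.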

For data set [7], the system named is Raji. Briefly: Inhibition of TPA-induced EBV-early antigen activation in human Raji cells at 1000 molar ratio relative to TPA. The data set is classed as cell-based. The arrangement: scale not given: the % may be the effect or the level left. The conditions noted are these: human gammaherpesvirus 4. In a few lines: as §1
The species entered for data set [8] is Mus musculus. Briefly: Inhibition of tumor promotion in mouse assessed as papilloma bearing mouse after 20 weeks. The format is functional. The essentials:
(§2)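 Two-stage mouse skin carcinogenesis using DMBA and TPA as promoter. Groups were 15 mice housed five per cage with water ad libitum. The percentage of papilloma-bearing mice was scored at 10 and 20 weeks of promotion in treated versus untreated groups.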

Data set [9] is filed under the species Mus musculus. Briefly: Inhibition of tumor promotion in mouse assessed as papilloma bearing mouse after 10 weeks. The data set is classed as functional. In a few lines: as §2

As to `COc1cc(O)c2c(c1CC=C(C)C)O[C@H](c1ccc(O)cc1)CC2=O` [MUNDULEAFLAVANONE B], the Activity was determined as 24.9% in the data set on Raji [1], 90.3% in the data set on Raji [3], 66.7% with Raji [4] and 0% in the data set on Raji [7]. This molecule displayed an IC50 in data set [2] of 230 molar ratio. Further, in [5], the viability at 1000 molar ratio was 70%. For the same molecule, the Ratio in data set [6] stood at 2.3.

Consider `CC(C)=CCCC1(C)CCc2c(O)ccc(C(=O)/C=C/c3ccc(O)cc3)c2O1` (stereo not given), for which the Activity in the data set on Raji [1] was found to be 20.3%; in the data set on Raji [3], 87.3%; with Raji [4] it was 64.7%; with Raji [7], 0%. The IC50 in data set [2] was 273 molar ratio. The viability at 1000 molar ratio in [5] came to 70%. In data set [6], the Ratio came out at 2.4.

Turning to `CC(C)=CCC/C(C)=C/Cc1c(O)cc(O)c2c1O[C@H](c1ccc(O)cc1)CC2=O` [SOPHORAFLAVANONE A], the Activity was 18.5% in the data set with Raji [1], 89.3% in the data set with Raji [3], 56.4% in the data set with Raji [4] and 0% with Raji [7]. Further, the IC50 in data set [2] is 215 molar ratio. In addition, the viability at 1000 molar ratio in [5] came out at 70%. In data set [6], the Ratio is recorded as 2.1.

Consider `CC(C)=CCc1c(O)ccc(C(=O)/C=C/c2ccc(O)cc2)c1O` [ISOBAVACHALCONE], for which the Activity in the data set with Raji [1] was determined as 26.3%; in the data set with Raji [3], 98.4%; with Raji [4] it was 63%; with Raji [7] it was 0%. In addition, the IC50 in data set [2] turned out to be 320 molar ratio. Moreover, the “inhibition (INH)” value amounted to 80% in the data set filed under Mus musculus [8] and 20% in the data set filed under Mus musculus [9]. Further, the viability at 1000 molar ratio in data set [5] was found to be 60%. The Ratio in [6] was determined as 2.

In the case of `COc1c2occc2cc2ccc(=O)oc12` [METHOXSALEN], the Activity with Raji [1] is 55.2%; with Raji [3] it was 100%; with Raji [4], 83.1%; with Raji [7] it was 14.2%. In data set [2], this molecule had an IC50 of 490 molar ratio. Further, the viability at 1000 molar ratio in [5] stood at 60%. For the same molecule, the Ratio in data set [6] turned out to be 1.3.

Regarding `CC1(C)CCc2c(ccc(C(=O)/C=C/c3ccc(O)cc3)c2O)O1` [DORSMANNIN A], the Activity is 61.7% with Raji [1], 100% in the data set on Raji [3], 86% in the data set with Raji [4] and 34.2% in the data set with Raji [7]. Also, the IC50 in [2] came out at 583 molar ratio. The viability at 1000 molar ratio in [5] is 60%. Moreover, the Ratio in data set [6] stood at 1.9.

In the case of `CC1(C)N([O])C(c2ccc(C(=O)O)cc2)=[N+]([O-])C1(C)C`, the Ratio in data set [6] was found to be 8.

Turning to `CC(C)=CCc1c(O)ccc2ccc(=O)oc12` [OSTHENOL], the Activity came to 30.1% in the data set on Raji [1], 90.6% in the data set on Raji [3], 69.8% in the data set with Raji [4] and 0% in the data set with Raji [7]. Also, the IC50 in data set [2] amounted to 290 molar ratio. The viability at 1000 molar ratio in data set [5] was 70%. The Ratio in data set [6] came out at 2.

In the case of `COc1ccc(C(=O)/C=C/c2ccc(O)cc2)c2c1CCC(C)(C)O2` [DEOXYXANTHOANGELOL H], the Activity with Raji [1] was determined as 60.5%; with Raji [3], 100%; in the data set on Raji [4] it was 85.2%; with Raji [7], 32.1%. The IC50 in [2] came out at 578 molar ratio. In addition, the viability at 1000 molar ratio in data set [5] came to 60%. For the same molecule, the Ratio in [6] is 1.5.

As to `CC1=C(/C=C/C(C)=C/C=C/C(C)=C/C(=O)O)C(C)(C)CCC1` [TRETINOIN], the Activity is 49.3% in the data set on Raji [1], 100% in the data set on Raji [3], 76.3% in the data set on Raji [4] and 15.3% in the data set on Raji [7]. The molecule also registered an IC50 in [2] of 482 molar ratio. The viability at 1000 molar ratio in data set [5] is 60%.

As for `CC1(C)[C@@H](O[C@H]2O[C@H](C(=O)O)[C@@H](O)[C@H](O)[C@H]2O[C@@H]2O[C@H](C(=O)O)[C@@H](O)[C@H](O)[C@H]2O)CC[C@]2(C)[C@H]3C(=O)C=C4[C@@H]5C[C@@](C)(C(=O)O)CC[C@]5(C)CC[C@@]4(C)[C@]3(C)CC[C@@H]12` [GLYCYRRHIZIN], the Activity in the data set with Raji [1] turned out to be 63.3%; in the data set with Raji [3] it was 100%; in the data set with Raji [4], 83.3%; in the data set with Raji [7] it was 27.4%. In [2], this molecule showed an IC50 of 572 molar ratio. Moreover, in data set [5], the viability at 1000 molar ratio was over 80%. The Ratio in data set [6] was determined as 2.2.

As for `C=C[C@@H](O)C#CC#C[C@@H](O)/C=C\CCCCCCCCOC(C)=O`, the Activity with Raji [1] is 53.1%; in the data set with Raji [3], 100%; in the data set with Raji [4], 81.4%; with Raji [7], 18.7%. The IC50 in [2] is listed as 511 molar ratio. In data set [5], the viability at 1000 molar ratio was determined as 60%. Moreover, the Ratio in data set [6] was found to be 1.2.

In the case of `COc1ccc(C(=O)CCc2ccc(O)cc2)c2c1CCC(C)(C)O2` [DEOXYDIHYDROXANTHOANGELOL H], the Activity amounted to 56.7% with Raji [1], 100% in the data set with Raji [3], 81.6% with Raji [4] and 27.4% in the data set with Raji [7]. The molecule also returned an IC50 in data set [2] of 563 molar ratio. The viability at 1000 molar ratio in data set [5] turned out to be 60%. In [6], the Ratio is listed as 1.6.

With `COc1c2ccoc2c(OC)c2oc(=O)ccc12` [ISOPIMPINELLIN], the Activity in the data set on Raji [1] came to 57.4%; with Raji [3] it was 100%; with Raji [4] it was 81.5%; in the data set with Raji [7], 12.1%. In [2], the IC50 is reported as 486 molar ratio. Also, the viability at 1000 molar ratio in [5] came to 60%. For the same molecule, in data set [6], the Ratio was determined as 1.4.

Turning to `CC(C)=CCCC(C)(O)CCc1c(O)ccc(C(=O)/C=C/c2ccc(O)cc2)c1O` (stereo not given) [XANTHOANGELOL J], the Activity with Raji [1] worked out at 12.5%; with Raji [3], 90.2%; with Raji [4], 66.8%; with Raji [7] it was 0%. Also, the IC50 in data set [2] came to 264 molar ratio. Also, the viability at 1000 molar ratio in [5] was 70%. Besides, the Ratio in [6] is reported as 2.4.
